This is an account of results in ChEMBL document CHEMBL1135327, “Comparison of the prevention of aflatoxin b(1)-induced genotoxicity by quercetin and quercetin pentaacetate” (2002).

The structures appear in SMILES notation.

A short description of assay [1]: The compound was evaluated for in Vitro binding of AFB1 to DNA in rat liver microsomes; Pre-incubation time being 10 mins. The conditions noted are these: Microsome. For orientation: Liver microsomes are a subcellular fraction often used to study metabolism.
Assay [2] is described as follows: The compound was evaluated for in Vitro binding of AFB1 to DNA in rat liver microsomes; Pre-incubation time being 20 mins. Conditions: Microsome.
The nature of assay [3]: The compound was evaluated for in Vitro binding of AFB1 to DNA in rat liver microsomes; Pre-incubation time being 30 mins. Conditions: Microsome.
The species entered for assay [4] is Rattus norvegicus. Description: Influence (2 uM) on transacetylase catalyzed time dependent activation of NADPH cytochrome C reductase at pre-incubation time being 10 mins. The format is functional. The method in brief:
(§1)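 Rat liver microsomes were preincubated at 37 °C with test compound (in DMSO) in 0.05 M phosphate buffer, pH 7.7. Aliquots were taken at 5, 10, 20 and 30 min into a cuvette with EDTA, cytochrome C and NADPH. NADPH–cytochrome C reductase activity was followed at 550 nm. Values are means of four observations.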

Assay [5] is filed under the species Rattus norvegicus. Description: Influence (2 uM) on transacetylase catalyzed time dependent activation of NADPH cytochrome C reductase at pre-incubation time being 20 mins. The assay is classed as functional. The method in brief:
as §1

The species named for assay [6] is Rattus norvegicus. Description: Influence (2 uM) on transacetylase catalyzed time dependent activation of NADPH cytochrome C reductase at pre-incubation time being 30 mins. The format is functional. The method in brief:
as §1

For assay [7], the species on record is Rattus norvegicus. Description: Influence (2 uM) on transacetylase catalyzed time dependent activation of NADPH cytochrome C reductase at pre-incubation time being 5 mins. The assay is classed as functional. Put shortly: as §1
The species named for assay [8] is Rattus norvegicus. Nature of the assay: Effect of compound on AFB1-induced micronuclei formation in rat bone marrow cells (Activity: Micronucleated cells/1000 cells). The assay is classed as functional.
For assay [9], the species on record is Rattus norvegicus. Nature of the assay: Effect of compound on AFB1-induced micronuclei formation in rat bone marrow cells in the presence of AFB1 (Activity: Micronucleated cells/1000 cells). The assay is classed as functional.
Assay [10] is filed under the species Rattus norvegicus. Description: Influence (5 uM) on transacetylase catalyzed time dependent activation of NADPH cytochrome C reductase at pre-incubation time being 10 mins. The format is functional. Put shortly:
as §1

The species named for assay [11] is Rattus norvegicus. Nature of the assay: Influence (5 uM) on transacetylase catalyzed time dependent activation of NADPH cytochrome C reductase at pre-incubation time being 30 mins. The format is functional. Put shortly:
as §1

The species named for assay [12] is Rattus norvegicus. Nature of the assay: Influence (5 uM) on transacetylase catalyzed time dependent activation of NADPH cytochrome C reductase at pre-incubation time being 5 mins. The assay is classed as functional. The method in brief: as §1
Assay [13] is filed under the species Rattus norvegicus. Description: Influence (5 uM) on transacetylase catalyzed time dependent activation of NADPH cytochrome C reductase at pre-incubation time being 20 mins. The assay is classed as functional. The method in brief:
as §1

The inhibition is the share of the control response that was lost under treatment. Regarding `CC(=O)Oc1ccc2c(C)cc(=O)oc2c1OC(C)=O`, the values for the inhibition in [1], in assay [2] and in [3] were 19%, 37.5% and 56.8%, respectively. Besides, the Activation stood at 18.9% in [4], 39.9% in [5], 57.6% in assay [6] and 10.2% in assay [7]. Moreover, the Activity in assay [8] came to 2.25; in assay [9] it was 3.75.

For the compound `O=c1c(O)c(-c2ccc(O)c(O)c2)oc2cc(O)cc(O)c12` [QUERCETIN], the inhibition stood at 5.7% in assay [1], 5.2% in assay [2] and 6.2% in assay [3]. Besides, the Activation was 3.3% in assay [10], 5.7% in assay [11], 3.7% in assay [12] and 5.4% in assay [13]. The Activity is 2 in assay [8] and 6 in assay [9].

`CC(=O)Oc1cc(OC(C)=O)c2c(=O)c(OC(C)=O)c(-c3ccc(OC(C)=O)c(OC(C)=O)c3)oc2c1`: the values for the inhibition in [1], in assay [2] and in assay [3] were 6.7%, 12.8% and 18%, respectively. Besides, the Activation in assay [10] is on record as 13.3%; in assay [11], 37%; in assay [12], 7.1%; in [13] it was 25%. Also, the Activity in assay [8] was 2.25; in assay [9], 4.75.

Regarding `Cc1cc(=O)oc2c(O)c(O)ccc12` [4-METHYLDAPHNETIN], the inhibition in assay [1] stood at 8.5%; in assay [2], 8.2%; in assay [3], 8.9%. Also, the Activation is 2.5% in assay [10], 3.5% in [11], 2.8% in assay [12] and 3.1% in assay [13].
